Measured values reported in ChEMBL document CHEMBL1140929, “Synthesis and evaluation of 18F-labeled 2-phenylbenzothiazoles as positron emission tomography imaging agents for amyloid plaques in Alzheimer's disease” (J Med Chem, 2009).
pKi: −log10 of the molar value.

Legend:
[1] = Biodistribution in NMRI mouse urine at 3.7 MBq/mL, iv after 2 mins by gamma counting; format: ADME, organism-based; conditions: in vivo
Outline: (§1)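 Male NMRI mice (30-40 g) anaesthetised with 0.1 mL ip Hypnorm (fentanyl citrate 63 µg/mL, fluanisone 2 mg/mL). Each received 0.1 mL of HPLC-purified 18F tracer, diluted in 0.9% NaCl to 3.7 MBq/mL (ethanol ≤10%, THF ≤0.02%), via tail vein. Killed by decapitation at 2 or 60 min; blood and organs weighed and γ-counted. Background-corrected, expressed as %ID or %ID/g.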

[2] = system: Heart; assay: Biodistribution in NMRI mouse heart assessed per gram of tissue at 3.7 MBq/mL, iv after 2 mins by gamma counting; format: ADME, organism-based; conditions: in vivo; outline: as §1
[3] = system: Lung; assay: Biodistribution in NMRI mouse lung assessed per gram of tissue at 3.7 MBq/mL, iv after 60 mins by gamma counting; format: ADME, organism-based; conditions: in vivo, 1 h; outline: as §1
[4] = system: Liver; assay: Biodistribution in NMRI mouse liver at 3.7 MBq/mL, iv after 2 mins by gamma counting; format: ADME, organism-based; conditions: in vivo; outline: as §1
[5] = system: Lung; assay: Biodistribution in NMRI mouse lung at 3.7 MBq/mL, iv after 2 mins by gamma counting; format: ADME, organism-based; conditions: in vivo
[6] = system: Lung; assay: Biodistribution in NMRI mouse lung assessed per gram of tissue at 3.7 MBq/mL, iv after 2 mins by gamma counting; format: ADME, organism-based; conditions: in vivo; outline: as §1
[7] = system: Blood; assay: Biodistribution in NMRI mouse blood assessed per gram of tissue at 3.7 MBq/mL, iv after 60 mins by gamma counting; format: ADME, organism-based; conditions: in vivo, 1 h; outline: as §1
[8] = Biodistribution in NMRI mouse urine at 3.7 MBq/mL, iv after 60 mins by gamma counting; format: ADME, organism-based; conditions: in vivo, 1 h; outline: as §1
[9] = system: Cerebellum; assay: Biodistribution in NMRI mouse cerebellum at 3.7 MBq/mL, iv after 60 mins by gamma counting; format: ADME, organism-based; conditions: in vivo, 1 h; outline: as §1
[10] = system: Blood; assay: Biodistribution in NMRI mouse blood assessed per gram of tissue at 3.7 MBq/mL, iv after 2 mins by gamma counting; format: ADME, organism-based; conditions: in vivo; outline: as §1
[11] = system: Stomach; assay: Biodistribution in NMRI mouse stomach at 3.7 MBq/mL, iv after 60 mins by gamma counting; format: ADME, organism-based; conditions: in vivo, 1 h; outline: as §1
[12] = system: Stomach; assay: Biodistribution in NMRI mouse stomach at 3.7 MBq/mL, iv after 2 mins by gamma counting; format: ADME, organism-based; conditions: in vivo; outline: as §1
[13] = Biodistribution in NMRI mouse cerebrum assessed per gram of tissue at 3.7 MBq/mL, iv after 60 mins by gamma counting; format: ADME, organism-based; conditions: in vivo, 1 h; outline: as §1
[14] = Biodistribution in NMRI mouse spleen/pancreas at 3.7 MBq/mL, iv after 60 mins by gamma counting; format: ADME, organism-based; conditions: in vivo, 1 h; outline: as §1
[15] = system: Blood; assay: Biodistribution in NMRI mouse blood at 3.7 MBq/mL, iv after 60 mins by gamma counting; format: ADME, organism-based; conditions: in vivo, 1 h; outline: as §1
[16] = system: Kidney; assay: Biodistribution in NMRI mouse kidney at 3.7 MBq/mL, iv after 60 mins by gamma counting; format: ADME, organism-based; conditions: in vivo, 1 h; outline: as §1
[17] = Biodistribution in NMRI mouse spleen/pancreas assessed per gram of tissue at 3.7 MBq/mL, iv after 2 mins by gamma counting; format: ADME, organism-based; conditions: in vivo; outline: as §1
[18] = system: Cerebellum; assay: Biodistribution in NMRI mouse cerebellum assessed per gram of tissue at 3.7 MBq/mL, iv after 60 mins by gamma counting; format: ADME, organism-based; conditions: in vivo, 1 h; outline: as §1
[19] = system: Liver; assay: Biodistribution in NMRI mouse liver assessed per gram of tissue at 3.7 MBq/mL, iv after 60 mins by gamma counting; format: ADME, organism-based; conditions: in vivo, 1 h; outline: as §1
[20] = system: Kidney; assay: Biodistribution in NMRI mouse kidney assessed per gram of tissue at 3.7 MBq/mL, iv after 60 mins by gamma counting; format: ADME, organism-based; conditions: in vivo, 1 h; outline: as §1
[21] = system: Intestine; assay: Biodistribution in NMRI mouse intestine at 3.7 MBq/mL, iv after 2 mins by gamma counting; format: ADME, organism-based; conditions: in vivo; outline: as §1
[22] = system: Cerebellum; assay: Biodistribution in NMRI mouse cerebellum assessed per gram of tissue at 3.7 MBq/mL, iv after 2 mins by gamma counting; format: ADME, organism-based; conditions: in vivo; outline: as §1
[23] = Biodistribution in NMRI mouse spleen/pancreas assessed per gram of tissue at 3.7 MBq/mL, iv after 60 mins by gamma counting; format: ADME, organism-based; conditions: in vivo, 1 h; outline: as §1
[24] = system: Cerebellum; assay: Biodistribution in NMRI mouse cerebellum at 3.7 MBq/mL, iv after 2 mins by gamma counting; format: ADME, organism-based; conditions: in vivo; outline: as §1
[25] = system: Blood; assay: Biodistribution in NMRI mouse blood at 3.7 MBq/mL, iv after 2 mins by gamma counting; format: ADME, organism-based; conditions: in vivo; outline: as §1
[26] = system: Lung; assay: Biodistribution in NMRI mouse lung at 3.7 MBq/mL, iv after 60 mins by gamma counting; format: ADME, organism-based; conditions: in vivo, 1 h; outline: as §1
[27] = system: Liver; assay: Biodistribution in NMRI mouse liver assessed per gram of tissue at 3.7 MBq/mL, iv after 2 mins by gamma counting; format: ADME, organism-based; conditions: in vivo; outline: as §1
[28] = Biodistribution in NMRI mouse spleen/pancreas at 3.7 MBq/mL, iv after 2 mins by gamma counting; format: ADME, organism-based; conditions: in vivo; outline: as §1
[29] = system: Kidney; assay: Biodistribution in NMRI mouse kidney assessed per gram of tissue at 3.7 MBq/mL, iv after 2 mins by gamma counting; format: ADME, organism-based; conditions: in vivo; outline: as §1
[30] = system: Liver; assay: Biodistribution in NMRI mouse liver at 3.7 MBq/mL, iv after 60 mins by gamma counting; format: ADME, organism-based; conditions: in vivo, 1 h; outline: as §1
[31] = Biodistribution in NMRI mouse cerebrum assessed per gram of tissue at 3.7 MBq/mL, iv after 2 mins by gamma counting; format: ADME, organism-based; conditions: in vivo; outline: as §1
[32] = Biodistribution in NMRI mouse cerebrum at 3.7 MBq/mL, iv after 2 mins by gamma counting; format: ADME, organism-based; conditions: in vivo; outline: as §1
[33] = Biodistribution in NMRI mouse cerebrum at 3.7 MBq/mL, iv after 60 mins by gamma counting; format: ADME, organism-based; conditions: in vivo, 1 h; outline: as §1
[34] = system: Intestine; assay: Biodistribution in NMRI mouse intestine at 3.7 MBq/mL, iv after 60 mins by gamma counting; format: ADME, organism-based; conditions: in vivo, 1 h; outline: as §1
[35] = system: Heart; assay: Biodistribution in NMRI mouse heart at 3.7 MBq/mL, iv after 2 mins by gamma counting; format: ADME, organism-based; conditions: in vivo; outline: as §1
[36] = system: Heart; assay: Biodistribution in NMRI mouse heart assessed per gram of tissue at 3.7 MBq/mL, iv after 60 mins by gamma counting; format: ADME, organism-based; conditions: in vivo, 1 h; outline: as §1
[37] = system: Heart; assay: Biodistribution in NMRI mouse heart at 3.7 MBq/mL, iv after 60 mins by gamma counting; format: ADME, organism-based; conditions: in vivo, 1 h; outline: as §1
[38] = biological target: Amyloid-beta precursor protein (Homo sapiens, UniProt P05067); assay: Displacement of [125I]IMPY from beta-amyloid plaques in Alzheimer's disease patient brain homogenate; format: tissue-based
Sequence of Amyloid-beta precursor protein (P05067 whole entry): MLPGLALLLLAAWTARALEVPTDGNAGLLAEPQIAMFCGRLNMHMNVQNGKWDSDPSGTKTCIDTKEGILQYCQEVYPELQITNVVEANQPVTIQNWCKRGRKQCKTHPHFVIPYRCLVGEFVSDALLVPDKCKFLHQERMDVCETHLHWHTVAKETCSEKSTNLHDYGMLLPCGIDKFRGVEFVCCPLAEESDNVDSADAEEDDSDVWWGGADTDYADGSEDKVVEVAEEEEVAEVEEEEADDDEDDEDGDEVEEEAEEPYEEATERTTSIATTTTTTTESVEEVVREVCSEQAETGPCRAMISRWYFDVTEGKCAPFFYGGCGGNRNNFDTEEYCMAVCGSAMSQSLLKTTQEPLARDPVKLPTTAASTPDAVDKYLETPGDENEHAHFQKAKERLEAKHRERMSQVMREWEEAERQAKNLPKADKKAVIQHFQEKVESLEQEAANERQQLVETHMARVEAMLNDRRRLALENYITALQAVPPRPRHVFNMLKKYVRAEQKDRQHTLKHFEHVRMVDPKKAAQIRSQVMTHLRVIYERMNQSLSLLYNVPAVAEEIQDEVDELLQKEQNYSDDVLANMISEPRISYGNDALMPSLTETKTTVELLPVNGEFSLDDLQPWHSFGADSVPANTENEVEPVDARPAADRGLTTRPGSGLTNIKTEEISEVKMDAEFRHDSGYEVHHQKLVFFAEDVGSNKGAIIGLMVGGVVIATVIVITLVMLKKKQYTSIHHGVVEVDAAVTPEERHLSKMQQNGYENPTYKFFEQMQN

[39] = system: Kidney; assay: Biodistribution in NMRI mouse kidney at 3.7 MBq/mL, iv after 2 mins by gamma counting; format: ADME, organism-based; conditions: in vivo; outline: as §1

SMILES | Drug uptake [1] | Drug uptake [2] | Drug uptake [3] | Drug uptake [4] | Drug uptake [6] | Drug uptake [7] | Drug uptake [8] | Drug uptake [9] | Drug uptake [10] | Drug uptake [11] | Drug uptake [12] | Drug uptake [13] | Drug uptake [14] | Drug uptake [15] | Drug uptake [16] | Drug uptake [17] | Drug uptake [18] | Drug uptake [19] | Drug uptake [20] | pKi [38] | further results
Cc1ccc2nc(-c3ccc([18F])cc3)sc2c1 | 0.2 %ID | 5.4 % ID/g | 1.3 % ID/g | 24.8 %ID | 14.4 % ID/g | 1.1 % ID/g | 5.8 %ID | 0.04 %ID | 2.2 % ID/g | 1.1 %ID | 1.3 %ID | 0.27 % ID/g | 0.1 %ID | 2.8 %ID | 2.3 %ID | 4 % ID/g | 0.39 % ID/g | 24.6 % ID/g | 3.6 % ID/g |  | Drug uptake [5]: 3.6 %ID; Drug uptake [21]: 8.9 %ID; Drug uptake [22]: 5.99 % ID/g; Drug uptake [23]: 0.4 % ID/g; Drug uptake [24]: 0.42 %ID; Drug uptake [25]: 5.7 %ID; Drug uptake [26]: 0.3 %ID; Drug uptake [27]: 12 % ID/g; Drug uptake [28]: 1.3 %ID; Drug uptake [29]: 9.3 % ID/g; Drug uptake [30]: 51.8 %ID; Drug uptake [31]: 5.33 % ID/g; Drug uptake [32]: 1.62 %ID; Drug uptake [33]: 0.07 %ID; Drug uptake [34]: 19.3 %ID; Drug uptake [35]: 0.9 %ID; Drug uptake [36]: 0.5 % ID/g; Drug uptake [37]: 0.1 %ID
COc1ccc2nc(-c3ccc(F)cc3)sc2c1 |  |  |  |  |  |  |  |  |  |  |  |  |  |  |  |  |  |  |  | 8.66 | 
Oc1ccc2nc(-c3ccc(F)cc3)sc2c1 |  |  |  |  |  |  |  |  |  |  |  |  |  |  |  |  |  |  |  | 7.65 | 
Oc1cc(O)c2sc(-c3ccc(F)cc3)nc2c1 |  |  |  |  |  |  |  |  |  |  |  |  |  |  |  |  |  |  |  | 6.11 | 
Oc1ccc2nc(-c3ccc([18F])cc3)sc2c1 | 0.1 %ID | 5.8 % ID/g | 5.5 % ID/g | 28.1 %ID | 28.1 % ID/g | 1.3 % ID/g | 11.3 %ID | 0.08 %ID | 4 % ID/g | 0.5 %ID | 1.1 %ID | 0.57 % ID/g | 0.5 %ID | 3.3 %ID | 5.9 %ID | 4 % ID/g | 0.76 % ID/g | 11.9 % ID/g | 11.8 % ID/g |  | Drug uptake [5]: 7.6 %ID; Drug uptake [21]: 7.1 %ID; Drug uptake [22]: 5.13 % ID/g; Drug uptake [39]: 7 %ID; Drug uptake [23]: 1.8 % ID/g; Drug uptake [24]: 0.55 %ID; Drug uptake [25]: 10 %ID; Drug uptake [26]: 1.5 %ID; Drug uptake [27]: 13.3 % ID/g; Drug uptake [28]: 1.2 %ID; Drug uptake [29]: 12.6 % ID/g; Drug uptake [30]: 24.6 %ID; Drug uptake [31]: 4.7 % ID/g; Drug uptake [32]: 1.35 %ID; Drug uptake [33]: 0.16 %ID; Drug uptake [34]: 36.7 %ID; Drug uptake [35]: 0.9 %ID; Drug uptake [36]: 1.3 % ID/g; Drug uptake [37]: 0.1 %ID
O=C(O)c1ccc2nc(-c3ccc(F)cc3)sc2c1 |  |  |  |  |  |  |  |  |  |  |  |  |  |  |  |  |  |  |  | < 5.40 | 
Cc1ccc2nc(-c3ccc(F)cc3)sc2c1 |  |  |  |  |  |  |  |  |  |  |  |  |  |  |  |  |  |  |  | 8.24 | 
COc1ccc2nc(-c3ccc([18F])cc3)sc2c1 | 0.2 %ID | 3.9 % ID/g | 2.1 % ID/g | 19.9 %ID | 9.9 % ID/g | 1.7 % ID/g | 16.9 %ID | 0.07 %ID | 2 % ID/g | 1.2 %ID | 1.1 %ID | 0.43 % ID/g | 0.2 %ID | 4.4 %ID | 9.4 %ID | 4.1 % ID/g | 0.68 % ID/g | 6.7 % ID/g | 14.2 % ID/g |  | Drug uptake [21]: 8.4 %ID; Drug uptake [22]: 5.12 % ID/g; Drug uptake [39]: 8.6 %ID; Drug uptake [23]: 0.4 % ID/g; Drug uptake [24]: 0.56 %ID; Drug uptake [25]: 4.9 %ID; Drug uptake [26]: 0.6 %ID; Drug uptake [27]: 9.9 % ID/g; Drug uptake [28]: 1.3 %ID; Drug uptake [29]: 13.9 % ID/g; Drug uptake [30]: 13.6 %ID; Drug uptake [31]: 5.1 % ID/g; Drug uptake [32]: 1.57 %ID; Drug uptake [33]: 0.13 %ID; Drug uptake [34]: 34.3 %ID; Drug uptake [35]: 0.8 %ID; Drug uptake [36]: 0.6 % ID/g; Drug uptake [37]: 0.1 %ID
